Measurements: ChEMBL document CHEMBL4007430, “Synthesis and Cytostatic and Antiviral Profiling of Thieno-Fused 7-Deazapurine Ribonucleosides” (J Med Chem, 2017)

Tests used:
BJ = test: Cytotoxicity against human BJ cells assessed as cell growth inhibition after 72 hrs by MTS assay; type: cell-based
Summary of the method: (§1)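 Cells were exposed to compound for 3 days, then stained with MTS as a quantitative metabolic read-out. IC50 is the concentration that inhibits cell growth by 50%.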

MRC5 = test: Cytotoxicity against human MRC5 cells assessed as cell growth inhibition after 72 hrs by MTS assay; type: cell-based; details: MRC5, 72 h; summary of the method: as §1
CCRF-CEM [1] = test: Inhibition of RNA synthesis in human CCRF-CEM cells assessed as decrease in BrU incorporation by measuring synthesized RNA levels at IC50 after 24 hrs by propidium iodide staining-based flow cytometric method (reference value: 53.09%); type: functional
CCRF-CEM [2] = test: Cell cycle arrest in human CCRF-CEM cells assessed as accumulation at G2/M phase at IC50 after 24 hrs by propidium iodide staining-based flow cytometric analysis (reference value: 14.70%); type: functional
CCRF-CEM [3] = test: Inhibition of DNA synthesis in human CCRF-CEM cells assessed as decrease in BrdU incorporation by measuring synthesized DNA levels at 5 times IC50 after 24 hrs by propidium iodide staining-based flow cytometric analysis (reference value: 52.66%); type: functional
U2OS = test: Cytotoxicity against human U2OS cells assessed as cell growth inhibition after 72 hrs by MTS assay; type: functional, cell-based
CCRF-CEM [4] = test: Inhibition of DNA synthesis in human CCRF-CEM cells assessed as decrease in BrdU incorporation by measuring synthesized DNA levels at IC50 after 24 hrs by propidium iodide staining-based flow cytometric analysis (reference value: 52.66%); type: functional
CCRF-CEM [5] = test: Cell cycle arrest in human CCRF-CEM cells assessed as accumulation at S phase at 5 times IC50 after 24 hrs by propidium iodide staining-based flow cytometric analysis (reference value: 44.20%); type: functional
CCRF-CEM [6] = test: Inhibition of RNA synthesis in human CCRF-CEM cells assessed as decrease in BrU incorporation by measuring synthesized RNA levels at 5 times IC50 after 24 hrs by propidium iodide staining-based flow cytometric method (reference value: 53.09%); type: functional
[7] = Cytotoxicity against mrp-1/mdr-1 overexpressing human CEM-DNR-bulk cells assessed as cell growth inhibition after 72 hrs by MTS assay; type: functional, cell-based
Summary of the method: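 Cells were exposed to compound for 3 days, then stained with MTS as a quantitative metabolic read-out.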

HeLa S3 = test: Cytotoxicity against human HeLaS3 cells assessed as reduction in cell viability after 72 hrs by XTT assay; type: functional, cell-based; details: HeLa S3, 72 h
Summary of the method: (§2)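 Cells were incubated with compound for 3 days. Viability was then measured with the XTT tetrazolium assay.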

CCRF-CEM [8] = test: Cytotoxicity against human CCRF-CEM cells assessed as cell growth inhibition after 72 hrs by MTS assay
HepG2 = test: Cytotoxicity against human HepG2 cells assessed as reduction in cell viability after 72 hrs by XTT assay; type: functional, cell-based; details: HepG2, 72 h; summary of the method: as §2
HCT-116 [9] = test: Cytotoxicity against human HCT116 cells assessed as cell growth inhibition after 72 hrs by MTS assay; type: functional, cell-based; details: HCT-116, 72 h; summary of the method: as §1
A549 = test: Cytotoxicity against human A549 cells assessed as cell growth inhibition after 72 hrs by MTS assay; type: functional, cell-based; details: A549, 72 h; summary of the method: as §1
[10] = Cytotoxicity against human K562-TAX cells assessed as cell growth inhibition after 72 hrs by MTS assay; type: functional, cell-based; summary of the method: as §1
CCRF-CEM [11] = test: Induction of apoptosis in human CCRF-CEM cells assessed as accumulation at subG1 phase at 5 times IC50 after 24 hrs by propidium iodide staining-based flow cytometric analysis (reference value: 2.32%); type: functional
CCRF-CEM [12] = test: Induction of apoptosis in human CCRF-CEM cells assessed as accumulation at subG1 phase at IC50 after 24 hrs by propidium iodide staining-based flow cytometric analysis (reference value: 2.32%); type: functional
CCRF-CEM [13] = test: Inhibition of mitosis in human CCRF-CEM cells assessed as pH3Ser10 positive cells at 5 times IC50 after 24 hrs by flow cytometric analysis (reference value: 1.74%); type: functional
K562 = test: Cytotoxicity against human K562 cells assessed as cell growth inhibition after 72 hrs by MTS assay; type: functional, cell-based; details: K562, 72 h; summary of the method: as §1
CCRF-CEM [14] = test: Inhibition of mitosis in human CCRF-CEM cells assessed as pH3Ser10 positive cells at IC50 after 24 hrs by flow cytometric analysis (reference value: 1.74%); type: functional
CCRF-CEM [15] = test: Inhibition of mitosis in human CCRF-CEM cells assessed as pH3Ser10 positive cells after 24 hrs by flow cytometric analysis; type: functional, cell-based
CCRF-CEM [16] = test: Cell cycle arrest in human CCRF-CEM cells assessed as accumulation at G0/G1 phase at 5 times IC50 after 24 hrs by propidium iodide staining-based flow cytometric analysis (reference value: 41.11%); type: functional
[17] = Cytotoxicity against human HuH7 cells; type: cell-based, Huh-7
HL-60 = test: Cytotoxicity against human HL60 cells assessed as reduction in cell viability after 72 hrs by XTT assay; type: functional, cell-based; details: HL-60, 72 h; summary of the method: as §2
CCRF-CEM [18] = test: Cell cycle arrest in human CCRF-CEM cells assessed as accumulation at G2/M phase at 5 times IC50 after 24 hrs by propidium iodide staining-based flow cytometric analysis (reference value: 14.70%); type: functional
Hepatitis C virus [19] = test: Anti-HCV activity against Hepatitis C virus genotype 2a infected in human Huh7 replicon cells after 96 hrs by luciferase reporter gene assay; type: functional, cell-based, Hepacivirus hominis; details: Huh-7, 96 h
HCT-116 [20] = test: Cytotoxicity against p53 deficient human HCT116 cells assessed as cell growth inhibition after 72 hrs by MTS assay; type: functional, cell-based; details: HCT-116, 72 h; summary of the method: as §1
CCRF-CEM [21] = test: Cell cycle arrest in human CCRF-CEM cells assessed as accumulation at S phase at IC50 after 24 hrs by propidium iodide staining-based flow cytometric analysis (reference value: 44.20%); type: functional
Hepatitis C virus [22] = test: Anti-HCV activity against Hepatitis C virus genotype 1b infected in human Huh7 replicon cells after 96 hrs by luciferase reporter gene assay; type: functional, cell-based, Hepacivirus hominis; details: Huh-7, 96 h
CCRF-CEM [23] = test: Cell cycle arrest in human CCRF-CEM cells assessed as accumulation at G0/G1 phase at IC50 after 24 hrs by propidium iodide staining-based flow cytometric analysis (reference value: 41.11%); type: functional

| SMILES | IC50 (BJ) [µM] | IC50 (MRC5) [µM] | IC50 (U2OS) [µM] | IC50 [7] [µM] | IC50 (HeLa S3) [µM] | IC50 (CCRF-CEM [8]) [µM] | IC50 (HepG2) [µM] | IC50 (HCT-116 [9]) [µM] | IC50 (A549) [µM] | IC50 [10] [µM] | IC50 (K562) [µM] | CC50 [17] [µM] | IC50 (HL-60) [µM] | EC50 (Hepatitis C virus [19]) [µM] | IC50 (HCT-116 [20]) [µM] | EC50 (Hepatitis C virus [22]) [µM] | also measured |
| --- | --- | --- | --- | --- | --- | --- | --- | --- | --- | --- | --- | --- | --- | --- | --- | --- | --- |
| Nc1ccn([C@@H]2O[C@H](CO)[C@@H](O)C2(F)F)c(=O)n1 [GEMCITABINE] | > 50 | > 50 |  |  |  |  |  |  |  |  |  |  |  |  |  |  |  |
| COc1ncnc2c1c1ccsc1n2[C@@H]1O[C@H](CO)[C@@H](O)[C@H]1O | 7.49 | > 50 | 0.93 | > 50 | 0.23 | 0.22 | 1.33 | 0.61 | 1.23 | 11.1 | 1.06 | > 44.4 | 0.57 | 0.4 | 0.64 | 0.23 | BrU+ cells (%) (CCRF-CEM [1]): 28.75%; Activity (CCRF-CEM [2]): 19.25%; BrdU+ cells (%) (CCRF-CEM [3]): 55.12%; BrdU+ cells (%) (CCRF-CEM [4]): 62.59%; Activity (CCRF-CEM [5]): 63.97%; BrU+ cells (%) (CCRF-CEM [6]): 8.31%; Activity (CCRF-CEM [11]): 11.22%; Activity (CCRF-CEM [12]): 2.55%; pH3Ser10+ cells (%) (CCRF-CEM [13]): 0.38%; pH3Ser10+ cells (%) (CCRF-CEM [14]): 1.17%; Activity (CCRF-CEM [15]): Dose-dependent effect; Activity (CCRF-CEM [16]): 23.76%; Activity (CCRF-CEM [18]): 12.27%; Activity (CCRF-CEM [21]): 45.01%; Activity (CCRF-CEM [23]): 35.73% |
| OC[C@H]1O[C@@H](n2c3ccsc3c3c(-c4ccoc4)ncnc32)[C@H](O)[C@@H]1O | 32 | > 50 | > 50 | > 50 | > 50 | 3.61 | > 50 | > 50 | > 50 | > 50 | > 50 |  | > 50 |  | > 50 |  |  |
| COc1ncnc2c1c1sccc1n2[C@@H]1O[C@H](CO)[C@@H](O)[C@H]1O | 0.4 | 25.2 | 0.46 | 61.8 | 0.9 | 0.13 | 0.15 | 0.13 | 0.22 | 4.05 | 0.2 | 13.9 to 29.2 | 0.11 | 15 | 0.13 | 0.95 | BrU+ cells (%) (CCRF-CEM [1]): 34.93%; Activity (CCRF-CEM [2]): 14.73%; BrdU+ cells (%) (CCRF-CEM [3]): 63.58%; BrdU+ cells (%) (CCRF-CEM [4]): 56%; Activity (CCRF-CEM [5]): 75.47%; BrU+ cells (%) (CCRF-CEM [6]): 26.27%; Activity (CCRF-CEM [11]): 17.46%; Activity (CCRF-CEM [12]): 11.17%; pH3Ser10+ cells (%) (CCRF-CEM [13]): 0.41%; pH3Ser10+ cells (%) (CCRF-CEM [14]): 1.07%; Activity (CCRF-CEM [15]): Dose-dependent effect; Activity (CCRF-CEM [16]): 18.67%; Activity (CCRF-CEM [18]): 5.86%; Activity (CCRF-CEM [21]): 50.91%; Activity (CCRF-CEM [23]): 34.35% |
| CC(C)C(=O)OC[C@H]1O[C@@H](n2ccc(N)nc2=O)[C@](C)(F)[C@@H]1OC(=O)C(C)C [MERICITABINE] |  |  |  |  |  |  |  |  |  |  |  | > 44.4 |  |  |  |  |  |
| OC[C@H]1O[C@@H](n2c3ccsc3c3c(-c4ccco4)ncnc32)[C@H](O)[C@@H]1O | > 50 | > 50 | > 50 | > 50 | > 50 | > 50 | > 50 | > 50 | > 50 | > 50 | > 50 |  | > 50 |  | > 50 |  |  |
| OC[C@H]1O[C@@H](n2c3ncnc(-c4ccco4)c3c3ccsc32)[C@H](O)[C@@H]1O | > 50 | > 50 | > 50 | > 50 | > 50 | > 50 | > 50 | > 50 | > 50 | > 50 | > 50 |  | > 50 |  | > 50 |  |  |
| OC[C@H]1O[C@@H](n2c3ccsc3c3c(-c4cc5ccccc5o4)ncnc32)[C@H](O)[C@@H]1O | 23 | 32.6 | 18.5 | 14.4 | 24.3 | 6.86 | 4.28 | 16.2 | 21.2 | 17.9 | 15.4 | 19.6 to 26.6 | 2.38 | 13.9 | 12.3 | 2.1 |  |
| CN(C)c1ncnc2c1c1ccsc1n2[C@@H]1O[C@H](CO)[C@@H](O)[C@H]1O | > 50 | > 50 | > 50 | > 50 | > 50 | > 50 | > 50 | > 50 | > 50 | > 50 | > 50 |  | > 50 |  | > 50 |  |  |
| OC[C@H]1O[C@@H](n2c3ncnc(-c4cc5ccccc5o4)c3c3ccsc32)[C@H](O)[C@@H]1O | 36.8 | 37.5 | 33.1 | 20.6 | > 50 | 15.9 | > 50 | 47.1 | > 50 | 14.9 | 29.7 | > 44.4 | > 50 | 14.1 | > 50 | 2.05 |  |
| CN(C)c1ncnc2c1c1sccc1n2[C@@H]1O[C@H](CO)[C@@H](O)[C@H]1O | > 50 | > 50 | > 50 | > 50 | > 50 | 47.6 | > 50 | > 50 | > 50 | > 50 | > 50 |  | > 50 |  | > 50 |  |  |
| Nc1ncnc2c1c1sccc1n2[C@@H]1O[C@H](CO)[C@@H](O)[C@H]1O | 16.8 | 30.3 | 2.5 | 15.2 | 1.54 | 6.22 | 0.56 | 5.39 | 11.9 | 4.28 | 6.16 | 16.4 to 17.2 | 0.31 | 13.5 | 4.37 | 5.02 |  |
| Nc1ncnc2c1c1ccsc1n2[C@@H]1O[C@H](CO)[C@@H](O)[C@H]1O | 1.09 | > 50 | 0.51 | 41.2 | > 50 | 0.3 | 1.46 | 46.7 | 30.1 | 0.82 | 36.3 | > 44.4 | 0.95 | > 44.4 | 10.9 | 17.5 |  |
| OC[C@H]1O[C@@H](n2c3ncnc(-c4ccoc4)c3c3ccsc32)[C@H](O)[C@@H]1O | > 50 | > 50 | > 50 | > 50 | > 50 | > 50 | > 50 | > 50 | > 50 | > 50 | > 50 |  | > 50 |  | > 50 |  |  |
